Experimental data from ChEMBL document CHEMBL3232716, “Tailoring cytotoxicity of antimicrobial peptidomimetics with high activity against multidrug-resistant Escherichia coli” (J Med Chem, 2014).
≈ marks a conversion by molar mass, not a printed value. Square brackets hold non-standard residues; d marks the D form. Peptide text beside a SMILES is read from it. hArg = N=C(N)NCCCC[C@H](N)C(=O)O; Nspe = C[C@H](NCC(=O)O)c1ccccc1; Nphe = O=C(O)CNCc1ccccc1

Legend:
[1] = system: Acinetobacter baumannii; experiment: Antibacterial activity against multidrug-resistant Acinetobacter baumannii clinical isolate E2-1228625 after 18 hrs by microdilution broth method; format: functional
[2] = system: Staphylococcus aureus; experiment: Antibacterial activity against methicillin-resistant Staphylococcus aureus ATCC 33591 after 18 hrs by microdilution broth method; format: functional
In short: (§1)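 CLSI broth microdilution. […] Incubated 35 °C in ambient air for 18 h. MIC taken as the lowest concentration with no visible growth versus the compound-free control. Reported as median and range of three independent biological replicates run on separate days.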

[3] = system: HeLa; experiment: Cytotoxicity against human HeLa cells after 1 hr by MTS/PMS assay; format: cell-based
In short: (§2)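 Monolayers (passage 4–10) grown ~21–25 h to ~90% confluence. Seeding per well: HeLa 8000, HepG2 23 000, NIH 3T3 22 000, IEC-6 16 000, Caco-2 25 000. Cells washed with HBSS/10 mM Hepes pH 7.4 and exposed 1 h at 37 °C, 50 rpm, to compound 0–2000 μM in culture medium. MTS 240 μg/mL/PMS 2.4 μg/mL for 1.5–4 h, A492. Viability referenced to SDS and untreated controls; IC50 from one biological replicate in triplicate.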

[4] = system: Caco-2; experiment: Cytotoxicity against human Caco2 cells after 1 hr by MTS/PMS assay; format: cell-based; conditions: Caco-2, 1 h; in short: as §2
[5] = system: HepG2; experiment: Cytotoxicity against human HepG2 cells after 1 hr by MTS/PMS assay; format: cell-based; conditions: HepG2, 1 h; in short: as §2
[6] = Cytotoxicity against rat IEC-6 cells after 1 hr by MTS/PMS assay; format: cell-based; conditions: IEC-6, 1 h; in short: as §2
[7] = Cytotoxicity against mouse NIH/3T3 cells after 1 hr by MTS/PMS assay; format: cell-based; conditions: NIH3T3, 1 h; in short: as §2
[8] = system: HUVEC; experiment: Cytotoxicity against HUVEC after 1 hr by MTS/PMS assay; format: cell-based; conditions: Homo sapiens
In short: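 HUVEC seeded at 15 000 cells/well on collagen-coated wells (0.6 μg/cm2), passage 4–10, grown to ~90% confluence over 21–25 h. Cells exposed to compound (0–2000 μM) in F-12K medium for 1 h at 37 °C. MTS 240 μg/mL with PMS 9.6 μg/mL in HBSS for 1.5–4 h, then A492. Viability referenced to 0.2% SDS and untreated cells; IC50 reported.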

[9] = Hemolytic activity in human RBC after 1 hr; format: ADME, cell-based; conditions: Erythrocyte
In short: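 Fresh human erythrocytes washed in PBS pH 7.4. A 0.5% v/v suspension was mixed 1:1 with 2-fold dilutions of compound (8–1024 μM) and incubated 1 h at 37 °C, then centrifuged. Supernatant hemoglobin read at OD414. Melittin 400 μg/mL set 100% lysis and PBS set 0%. Value is the concentration giving 50% lysis.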

[10] = Binding affinity to synthetic POPC/POPG liposomal membrane at 20 uM by circular dichroism analysis; format: physicochemical; conditions: artificial membrane
In short: (§3)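 CD spectra recorded with 20 μM test compound and 2 mM liposomes in 10 mM Tris buffer, pH 7.5. Liposomes were roughly 100 nm: POPC/POPG 7:3 (bacterial model) or POPC/POPG/cholesterol 5:3:2 (mammalian model). Lipid concentration was standardized by enzymatic phospholipid colorimetric assay.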

[11] = Binding affinity to cholesterol containing synthetic POPC/POPG liposomal membrane at 20 uM by circular dichroism analysis; format: physicochemical; conditions: artificial membrane; in short: as §3
[12] = system: Escherichia coli; experiment: Antibacterial activity against Escherichia coli ATCC 25922 after 18 hrs by microdilution broth method; format: functional; in short: as §1
[13] = system: Escherichia coli; experiment: Antibacterial activity against extended-spectrum beta-lactamase producing multidrug-resistant and colistin-susceptible Escherichia coli CTX-M-15 clinical isolate Aar 11 after 18 hrs by microdilution broth method; format: functional
[14] = system: Escherichia coli; experiment: Antibacterial activity against NDM-1 producing Escherichia coli clinical isolate 74859898 after 18 hrs by microdilution broth method; format: functional
[15] = system: Enterococcus faecium; experiment: Antibacterial activity against vancomycin-resistant Enterococcus faecium ATCC 700221 after 18 hrs by microdilution broth method; conditions: ATCC 700221, 18 h
[16] = system: Enterococcus faecalis; experiment: Antibacterial activity against vancomycin-resistant Enterococcus faecalis ATCC 700221 after 18 hrs by microdilution broth method; format: functional
In short: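 CLSI broth microdilution. Incubated 35 °C in ambient air for 18 h. MIC taken as the lowest concentration with no visible growth versus the compound-free control. Reported as median and range of three independent biological replicates run on separate days.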

[17] = clinical isolate E2-1228625, 18 h
[18] = clinical isolate 74859898, 18 h

| Compound | MIC [1, 17] [µM] | MIC ([2]; ATCC 33591, 18 h) [µM] | IC50 [3] [µM] | IC50 [4] [µM] | IC50 [5] [µM] | IC50 [6] [µM] | IC50 [7] [µM] | IC50 [8] [µM] | IC50 [9] [µM] | Activity [10] | Activity [11] | MIC ([12]; ATCC 25922, 18 h) [µM] | MIC ([13]; CTX-M-15, 18 h) [µM] | MIC [14, 18] [µM] | MIC [15] [µM] | further results |
| --- | --- | --- | --- | --- | --- | --- | --- | --- | --- | --- | --- | --- | --- | --- | --- | --- |
| CC(=O)N[C@@H](CCCCN)C(=O)N(CCC(=O)N[C@@H](CCCCNC(=N)N)C(=O)N(CCC(=O)N[C@@H](CCCCN)C(=O)N(CCC(=O)N[C@@H](CCCCNC(=N)N)C(=O)N(CCC(=O)N[C@@H](CCCCN)C(=O)N(CCC(=O)N[C@@H](CCCCNC(=N)N)C(=O)N(CCC(=O)N[C@@H](CCCCN)C(=O)N(CCC(N)=O)Cc1ccccc1)Cc1ccccc1)Cc1ccccc1)Cc1ccccc1)Cc1ccccc1)Cc1ccccc1)Cc1ccccc1 | 4 (≈ 8.84 µg/mL) | 16 (≈ 35.4 µg/mL) | 77 | 353 | 116 | 266 | 172 | 458 | > 1020 | Not Active | Not Active | 1 (≈ 2.21 µg/mL) | 1 (≈ 2.21 µg/mL) | 1 (≈ 2.21 µg/mL) | 16 (≈ 35.4 µg/mL) | – |
| GENTAMICIN | – | – | – | – | – | – | – | – | – | – | – | – | – | – | – | MIC [1]: > 128 µM; MIC [2]: 0.5 µM; MIC [16]: > 128 µM; MIC [12]: 0.25 µM; MIC [13]: 32 µM; MIC [14]: > 128 µM |
| CC(=O)N[C@@H](CCCCN)C(=O)N(CC(=O)N[C@@H](CCCCNC(=N)N)C(=O)N(CC(=O)N[C@@H](CCCCN)C(=O)N(CC(=O)N[C@@H](CCCCNC(=N)N)C(=O)N(CC(=O)N[C@@H](CCCCN)C(=O)N(CC(=O)N[C@@H](CCCCNC(=N)N)C(=O)N(CC(N)=O)[C@@H](C)c1ccccc1)[C@@H](C)c1ccccc1)[C@@H](C)c1ccccc1)[C@@H](C)c1ccccc1)[C@@H](C)c1ccccc1)[C@@H](C)c1ccccc1 (Ac-K[Nspe][hArg][Nspe]K[Nspe][hArg][Nspe]K[Nspe][hArg][Nspe]-NH2) | 2 (≈ 3.84 µg/mL) | 16 (≈ 30.7 µg/mL) | 52 | 376 | 77 | 67 | 121 | 351 | – | Not Active | Not Active | 2 (≈ 3.84 µg/mL) | 4 (≈ 7.69 µg/mL) | 2 (≈ 3.84 µg/mL) | 2 (≈ 3.84 µg/mL) | – |
| CC(=O)N[C@@H](CCCCNC(=N)N)C(=O)N(CCC(=O)N[C@@H](CCCCN)C(=O)N(CCC(=O)N[C@@H](CCCCNC(=N)N)C(=O)N(CCC(=O)N[C@@H](CCCCN)C(=O)N(CCC(=O)N[C@@H](CCCCNC(=N)N)C(=O)N(CCC(N)=O)Cc1ccccc1)Cc1ccccc1)Cc1ccccc1)Cc1ccccc1)Cc1ccccc1 | 128 (≈ 209 µg/mL) | 64 (≈ 104 µg/mL) | 508 | > 1000 | 943 | > 1000 | 745 | > 1000 | – | Not Active | Not Active | 8 (≈ 13.1 µg/mL) | 16 (≈ 26.1 µg/mL) | 8 (≈ 13.1 µg/mL) | 128 (≈ 209 µg/mL) | – |
| CC(=O)N[C@@H](CCCCN)C(=O)N(CC(=O)N[C@@H](CCCCNC(=N)N)C(=O)N(CC(=O)N[C@@H](CCCCN)C(=O)N(CC(=O)N[C@@H](CCCCNC(=N)N)C(=O)N(CC(=O)N[C@@H](CCCCN)C(=O)N(CC(=O)N[C@@H](CCCCNC(=N)N)C(=O)N(CC(N)=O)Cc1ccccc1)Cc1ccccc1)Cc1ccccc1)Cc1ccccc1)Cc1ccccc1)Cc1ccccc1 (Ac-K[Nphe][hArg][Nphe]K[Nphe][hArg][Nphe]K[Nphe][hArg][Nphe]-NH2) | 64 (≈ 118 µg/mL) | 64 (≈ 118 µg/mL) | 316 | > 1000 | 698 | 636 | 635 | > 1000 | > 1020 | Not Active | Not Active | 2 (≈ 3.67 µg/mL) | 2 (≈ 3.67 µg/mL) | 1 (≈ 1.84 µg/mL) | 32 (≈ 58.8 µg/mL) | – |
| CC(=O)N[C@@H](CCCCN)C(=O)N(CC(=O)N[C@@H](CCCCNC(=N)N)C(=O)N(CC(=O)N[C@@H](CCCCN)C(=O)N(CC(=O)N[C@@H](CCCCNC(=N)N)C(=O)N(CC(=O)N[C@@H](CCCCN)C(=O)N(CC(=O)N[C@@H](CCCCNC(=N)N)C(=O)N(CC(=O)N[C@@H](CCCCN)C(=O)N(CC(N)=O)[C@@H](C)c1ccccc1)[C@@H](C)c1ccccc1)[C@@H](C)c1ccccc1)[C@@H](C)c1ccccc1)[C@@H](C)c1ccccc1)[C@@H](C)c1ccccc1)[C@@H](C)c1ccccc1 (Ac-K[Nspe][hArg][Nspe]K[Nspe][hArg][Nspe]K[Nspe][hArg][Nspe]K[Nspe]-NH2) | 1 (≈ 2.21 µg/mL) | 16 (≈ 35.4 µg/mL) | 21 | 182 | 35 | 30 | 67 | 145 | – | Not Active | Not Active | 1 (≈ 2.21 µg/mL) | 2 (≈ 4.42 µg/mL) | 1 (≈ 2.21 µg/mL) | 4 (≈ 8.84 µg/mL) | – |
